According to ChEMBL document CHEMBL1955824, “Indeno[1,2-b]indole derivatives as a novel class of potent human protein kinase CK2 inhibitors” (Bioorg Med Chem, 2012):

Columns and labels:
[1] = biological target: Casein kinase II alpha/beta (Homo sapiens) (UniProt P67870+P68400); test: Inhibition of human CSNK2A1/2B expressed in Escherichia coli BL21(DE3) using RRRDDDSDDD as substrate at 10 uM after 15 mins by scintillation counting
Summary of the method: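 Holoenzyme from CSNK2A1 and CSNK2B subunits expressed separately in E. coli, extracts combined, column-purified. Enzyme preincubated with inhibitor in DMSO in Tris pH 7.5 kinase buffer. Final ATP 60 µM, peptide 114 µM. Incubated 37 °C for 15 min, spotted on P81 paper, washed with phosphoric acid and ethanol, then counted. Controls: DMSO (0%), no CK2 (100%).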

[2] = Inhibition of rat liver casein kinase-2 preincubated for 5 mins prior ATP addition measured after 40 mins
[3] = biological target: RAC-alpha serine/threonine-protein kinase (Homo sapiens, UniProt P31749); test: Inhibition of human recombinant AKT1 expressed in Sf9 cells using GSK3(14-27) as substrate after 80 mins by scintillation counting
Summary of the method: (§1)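 Commercial radiometric panel of His-tagged or GST-fused human kinases expressed in Sf9 cells, affinity-purified. Inhibitor added in 10% DMSO. Ten concentrations tested in singlicate; IC50 taken from dose–response curves.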

[4] = biological target: Insulin-like growth factor 1 receptor (Homo sapiens, UniProt P08069); test: Inhibition of human recombinant IGF1R expressed in Sf9 cells using poly(E,Y)4:1 as substrate after 80 mins by scintillation counting; summary of the method: as §1
[5] = biological target: Vascular endothelial growth factor receptor 2 (Homo sapiens, UniProt P35968); test: Inhibition of human recombinant VEGF-R2 expressed in Sf9 cells using poly(E,Y)4:1 as substrate after 80 mins by scintillation counting; summary of the method: as §1
[6] = biological target: Vascular endothelial growth factor receptor 3 (Homo sapiens, UniProt P35916); test: Inhibition of human recombinant VEGF-R3 expressed in Sf9 cells using poly(E,Y)4:1 as substrate after 80 mins by scintillation counting; summary of the method: as §1
[7] = biological target: Hepatocyte growth factor receptor (Homo sapiens, UniProt P08581); test: Inhibition of human recombinant MET expressed in Sf9 cells using poly(A,E,K,Y)6:2:5:1 as substrate after 80 mins by scintillation counting; summary of the method: as §1
Insulin receptor = Insulin receptor (Homo sapiens, UniProt P06213); test: Inhibition of human recombinant INS-R expressed in Sf9 cells using poly(A,E,K,Y)6:2:5:1 as substrate after 80 mins by scintillation counting; summary of the method: as §1
Angiopoietin-1 receptor = Angiopoietin-1 receptor (Homo sapiens, UniProt Q02763); test: Inhibition of human recombinant TIE2 expressed in Sf9 cells using poly(E,Y)4:1 as substrate after 80 mins by scintillation counting; summary of the method: as §1
[8] = biological target: Serine/threonine-protein kinase B-raf (Homo sapiens, UniProt P15056); test: Inhibition of human recombinant B-RAF expressed in Sf9 cells using MEK1 KM as substrate after 80 mins by scintillation counting; summary of the method: as §1
Focal adhesion kinase 1 = Focal adhesion kinase 1 (Homo sapiens, UniProt Q05397); test: Inhibition of human recombinant FAK expressed in Sf9 cells using poly(E,Y)4:1 as substrate after 80 mins by scintillation counting; summary of the method: as §1
[9] = biological target: Serine/threonine-protein kinase PLK1 (Homo sapiens, UniProt P53350); test: Inhibition of human recombinant PLK1 expressed in Sf9 cells using casein as substrate after 80 mins by scintillation counting; summary of the method: as §1
[10] = biological target: Mitogen-activated protein kinase kinase kinase 8 (Homo sapiens, UniProt P41279); test: Inhibition of human recombinant COT expressed in Sf9 cells assessed as autophosphorylation after 80 mins by scintillation counting; summary of the method: as §1
[11] = biological target: NUAK family SNF1-like kinase 1 (Homo sapiens, UniProt O60285); test: Inhibition of human recombinant ARK5 expressed in Sf9 cells assessed as autophosphorylation after 80 mins by scintillation counting; summary of the method: as §1
[12] = biological target: Cyclin-dependent kinase 2/cyclin A (Homo sapiens, UniProt P24941); test: Inhibition of human recombinant CDK2/CyclinA expressed in Sf9 cells using histone H1 as substrate after 80 mins by scintillation counting; summary of the method: as §1
Ephrin type-B receptor 4 = Ephrin type-B receptor 4 (Homo sapiens, UniProt P54760); test: Inhibition of human recombinant EPHB4 expressed in Sf9 cells using poly(E,Y)4:1 as substrate after 80 mins by scintillation counting; summary of the method: as §1
Aurora kinase B = Aurora kinase B (Homo sapiens, UniProt Q96GD4); test: Inhibition of human recombinant aurora-B expressed in Sf9 cells using tetra(LRRWSLG) as substrate after 80 mins by scintillation counting; summary of the method: as §1
[13] = biological target: Cyclin-dependent kinase 4/cyclin D1 (Homo sapiens, UniProt P11802); test: Inhibition of human recombinant CDK4/CyclinD1 expressed in Sf9 cells using RB-CTF as substrate after 80 mins by scintillation counting; summary of the method: as §1
[14] = biological target: Proto-oncogene tyrosine-protein kinase Src (Homo sapiens, UniProt P12931); test: Inhibition of human recombinant SRC expressed in Sf9 cells using poly(E,Y)4:1 as substrate after 80 mins by scintillation counting; summary of the method: as §1
Aurora kinase A = Aurora kinase A (Homo sapiens, UniProt O14965); test: Inhibition of human recombinant aurora-A expressed in Sf9 cells using tetra(LRRWSLG) as substrate after 80 mins by scintillation counting; summary of the method: as §1
[15] = biological target: Receptor tyrosine-protein kinase erbB-2 (Homo sapiens, UniProt P04626); test: Inhibition of human recombinant ERBB2 expressed in Sf9 cells using poly(E,Y)4:1 as substrate after 80 mins by scintillation counting; summary of the method: as §1
[16] = biological target: Serine/threonine-protein kinase PLK4 (Homo sapiens, UniProt O00444); test: Inhibition of human recombinant SAK expressed in Sf9 cells using p38alpha-KRKR as substrate after 80 mins by scintillation counting; summary of the method: as §1
[17] = biological target: Casein kinase II alpha/beta (Homo sapiens, UniProt P68400); test: Inhibition of human CSNK2A1/2B expressed in Escherichia coli BL21(DE3) using RRRDDDSDDD as substrate after 15 mins by scintillation counting
[18] = Inhibition of casein kinase-2
Summary of the method: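 Recombinant human CK2 holoenzyme (CSNK2A1 and CSNK2B expressed separately in E. coli, extracts combined and purified), preincubated with compound in DMSO in kinase buffer pH 7.5. 37 °C, 15 min, P81 paper, scintillation counting. IC50 from dose–response over 0.01–30 µM, at least triplicate independent experiments.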

[19] = Growth inhibition of human KYSE-70 cells at 20 uM after 96 hrs by crystal violet staining; format: functional; conditions: KYSE-70, 96 h, read-out: GI
Summary of the method: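 KYSE-70 esophageal cancer cells grown in RPMI 1640 with 10% FCS, penicillin G and streptomycin. Cells exposed 96 h to compounds dissolved in DMF (final solvent 0.1%). Fixed 20 min in 1% glutaraldehyde, stained 30 min with 0.02% crystal violet, washed 30 min in water. Bound dye dissolved in ethanol/water 7:3, absorbance read at 570 nm.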

[20] = Inhibition of calf thymus casein kinase-2 using casein as substrate after 15 mins by liquid scintillation counting; set-up: species or system Bos taurus

Chain of Casein kinase II alpha/beta (Homo sapiens) (P67870 2-215 limits assumed): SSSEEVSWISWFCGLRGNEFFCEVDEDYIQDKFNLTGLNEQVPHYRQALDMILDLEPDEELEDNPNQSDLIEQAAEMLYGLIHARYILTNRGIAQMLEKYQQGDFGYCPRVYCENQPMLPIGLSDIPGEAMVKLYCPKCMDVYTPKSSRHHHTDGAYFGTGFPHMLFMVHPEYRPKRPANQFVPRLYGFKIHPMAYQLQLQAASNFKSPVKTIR
Chain of Casein kinase II alpha/beta (Homo sapiens) (P68400 whole entry partner): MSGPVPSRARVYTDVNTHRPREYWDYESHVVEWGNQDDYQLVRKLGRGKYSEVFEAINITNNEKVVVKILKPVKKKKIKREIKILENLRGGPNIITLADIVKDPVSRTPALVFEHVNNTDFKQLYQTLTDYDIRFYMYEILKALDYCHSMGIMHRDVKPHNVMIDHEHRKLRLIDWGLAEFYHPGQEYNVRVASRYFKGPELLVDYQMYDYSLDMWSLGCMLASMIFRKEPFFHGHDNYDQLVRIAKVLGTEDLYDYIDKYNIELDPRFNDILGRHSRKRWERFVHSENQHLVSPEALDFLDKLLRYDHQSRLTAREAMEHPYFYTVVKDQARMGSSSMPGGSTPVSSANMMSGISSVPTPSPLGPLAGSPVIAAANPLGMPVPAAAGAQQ
Chain of Focal adhesion kinase 1 (Q05397 whole entry): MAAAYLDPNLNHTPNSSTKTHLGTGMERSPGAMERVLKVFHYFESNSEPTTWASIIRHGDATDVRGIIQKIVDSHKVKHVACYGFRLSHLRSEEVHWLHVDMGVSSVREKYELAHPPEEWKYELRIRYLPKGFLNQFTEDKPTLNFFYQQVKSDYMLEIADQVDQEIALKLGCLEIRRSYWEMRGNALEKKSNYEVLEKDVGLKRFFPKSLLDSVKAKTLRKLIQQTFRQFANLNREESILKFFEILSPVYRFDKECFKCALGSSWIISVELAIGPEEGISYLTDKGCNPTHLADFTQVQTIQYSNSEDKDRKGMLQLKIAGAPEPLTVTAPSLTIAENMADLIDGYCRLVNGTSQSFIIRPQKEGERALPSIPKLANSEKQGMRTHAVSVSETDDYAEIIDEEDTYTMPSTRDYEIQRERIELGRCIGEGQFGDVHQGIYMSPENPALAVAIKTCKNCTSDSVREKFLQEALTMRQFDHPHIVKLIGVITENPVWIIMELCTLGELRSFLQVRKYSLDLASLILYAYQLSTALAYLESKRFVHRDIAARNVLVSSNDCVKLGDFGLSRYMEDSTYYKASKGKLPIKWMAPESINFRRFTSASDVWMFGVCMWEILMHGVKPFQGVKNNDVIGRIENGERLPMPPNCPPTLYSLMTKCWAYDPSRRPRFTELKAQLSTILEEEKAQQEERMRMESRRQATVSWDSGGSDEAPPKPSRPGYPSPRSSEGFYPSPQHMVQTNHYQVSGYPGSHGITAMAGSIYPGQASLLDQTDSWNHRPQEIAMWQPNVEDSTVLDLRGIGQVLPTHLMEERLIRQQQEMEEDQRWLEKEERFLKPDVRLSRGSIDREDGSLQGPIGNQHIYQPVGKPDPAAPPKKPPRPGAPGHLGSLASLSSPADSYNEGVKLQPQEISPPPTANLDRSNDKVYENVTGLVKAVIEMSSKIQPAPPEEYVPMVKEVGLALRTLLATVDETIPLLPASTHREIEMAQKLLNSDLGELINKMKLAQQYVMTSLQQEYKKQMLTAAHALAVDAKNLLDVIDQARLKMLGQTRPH
Chain of Proto-oncogene tyrosine-protein kinase Src (P12931 2-536 limits assumed): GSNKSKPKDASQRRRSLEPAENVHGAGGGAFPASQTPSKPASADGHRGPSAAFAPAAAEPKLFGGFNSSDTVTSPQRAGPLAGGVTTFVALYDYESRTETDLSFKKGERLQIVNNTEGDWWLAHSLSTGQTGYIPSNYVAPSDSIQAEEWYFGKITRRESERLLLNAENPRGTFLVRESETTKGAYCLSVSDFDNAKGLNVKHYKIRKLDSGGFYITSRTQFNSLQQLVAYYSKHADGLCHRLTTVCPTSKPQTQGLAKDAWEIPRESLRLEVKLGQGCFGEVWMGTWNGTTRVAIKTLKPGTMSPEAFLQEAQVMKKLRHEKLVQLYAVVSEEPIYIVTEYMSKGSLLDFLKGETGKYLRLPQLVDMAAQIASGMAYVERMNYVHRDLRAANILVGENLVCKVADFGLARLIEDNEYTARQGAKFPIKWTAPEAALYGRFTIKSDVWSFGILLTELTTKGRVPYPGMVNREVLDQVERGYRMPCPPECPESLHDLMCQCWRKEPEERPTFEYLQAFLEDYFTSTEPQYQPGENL
Chain of Vascular endothelial growth factor receptor 2 (P35968 whole entry): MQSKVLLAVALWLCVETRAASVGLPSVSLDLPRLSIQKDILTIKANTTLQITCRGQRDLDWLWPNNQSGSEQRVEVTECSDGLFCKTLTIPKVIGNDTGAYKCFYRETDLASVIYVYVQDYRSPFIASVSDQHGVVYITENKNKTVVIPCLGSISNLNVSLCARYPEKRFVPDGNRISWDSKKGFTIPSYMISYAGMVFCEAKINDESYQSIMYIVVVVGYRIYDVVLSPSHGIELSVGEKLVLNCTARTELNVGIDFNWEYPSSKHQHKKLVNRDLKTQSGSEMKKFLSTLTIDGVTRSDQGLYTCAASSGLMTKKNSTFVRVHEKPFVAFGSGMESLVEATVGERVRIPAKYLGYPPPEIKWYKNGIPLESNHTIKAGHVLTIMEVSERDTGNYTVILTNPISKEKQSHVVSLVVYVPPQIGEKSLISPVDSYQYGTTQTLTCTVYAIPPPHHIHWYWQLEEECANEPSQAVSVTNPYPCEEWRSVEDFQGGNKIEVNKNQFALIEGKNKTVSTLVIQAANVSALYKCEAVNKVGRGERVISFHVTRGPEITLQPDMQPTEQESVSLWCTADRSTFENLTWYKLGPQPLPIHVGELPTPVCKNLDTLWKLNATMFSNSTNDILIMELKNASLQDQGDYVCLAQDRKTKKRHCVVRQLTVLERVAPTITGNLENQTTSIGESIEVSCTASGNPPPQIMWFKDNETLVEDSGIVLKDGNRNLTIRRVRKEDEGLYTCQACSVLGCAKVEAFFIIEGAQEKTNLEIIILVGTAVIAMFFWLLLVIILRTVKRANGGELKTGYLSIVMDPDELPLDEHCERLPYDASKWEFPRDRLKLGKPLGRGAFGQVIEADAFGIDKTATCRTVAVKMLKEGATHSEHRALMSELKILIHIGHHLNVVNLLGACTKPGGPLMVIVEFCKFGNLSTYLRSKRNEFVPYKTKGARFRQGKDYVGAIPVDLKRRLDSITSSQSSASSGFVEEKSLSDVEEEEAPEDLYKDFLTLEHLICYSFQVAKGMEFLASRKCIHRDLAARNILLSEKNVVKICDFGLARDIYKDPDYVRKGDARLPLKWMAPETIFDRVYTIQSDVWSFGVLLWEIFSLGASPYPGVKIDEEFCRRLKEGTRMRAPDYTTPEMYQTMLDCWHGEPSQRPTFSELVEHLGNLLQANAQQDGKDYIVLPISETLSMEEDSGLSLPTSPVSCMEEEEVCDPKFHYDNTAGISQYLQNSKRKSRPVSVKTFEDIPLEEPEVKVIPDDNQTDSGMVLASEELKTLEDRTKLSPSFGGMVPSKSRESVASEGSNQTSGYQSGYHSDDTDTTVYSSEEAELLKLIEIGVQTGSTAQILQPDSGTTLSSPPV
Chain of NUAK family SNF1-like kinase 1 (O60285 whole entry): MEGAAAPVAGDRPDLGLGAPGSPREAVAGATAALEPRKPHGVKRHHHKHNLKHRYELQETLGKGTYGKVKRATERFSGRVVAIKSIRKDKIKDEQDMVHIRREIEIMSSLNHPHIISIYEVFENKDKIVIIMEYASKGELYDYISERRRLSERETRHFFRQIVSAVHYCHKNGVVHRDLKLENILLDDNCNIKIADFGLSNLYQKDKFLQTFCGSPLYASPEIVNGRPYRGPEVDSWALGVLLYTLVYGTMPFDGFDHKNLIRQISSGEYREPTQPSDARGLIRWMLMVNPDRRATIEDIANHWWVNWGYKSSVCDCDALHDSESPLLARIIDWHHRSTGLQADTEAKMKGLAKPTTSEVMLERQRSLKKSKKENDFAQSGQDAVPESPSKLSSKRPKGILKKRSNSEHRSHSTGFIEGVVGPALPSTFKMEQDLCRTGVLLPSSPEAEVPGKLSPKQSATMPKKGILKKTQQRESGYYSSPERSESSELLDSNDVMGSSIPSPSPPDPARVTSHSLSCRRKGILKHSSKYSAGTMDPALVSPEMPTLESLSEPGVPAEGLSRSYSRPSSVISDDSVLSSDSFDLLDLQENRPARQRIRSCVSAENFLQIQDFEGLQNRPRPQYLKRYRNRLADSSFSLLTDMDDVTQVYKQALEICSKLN
Chain of Aurora kinase B (Q96GD4 whole entry): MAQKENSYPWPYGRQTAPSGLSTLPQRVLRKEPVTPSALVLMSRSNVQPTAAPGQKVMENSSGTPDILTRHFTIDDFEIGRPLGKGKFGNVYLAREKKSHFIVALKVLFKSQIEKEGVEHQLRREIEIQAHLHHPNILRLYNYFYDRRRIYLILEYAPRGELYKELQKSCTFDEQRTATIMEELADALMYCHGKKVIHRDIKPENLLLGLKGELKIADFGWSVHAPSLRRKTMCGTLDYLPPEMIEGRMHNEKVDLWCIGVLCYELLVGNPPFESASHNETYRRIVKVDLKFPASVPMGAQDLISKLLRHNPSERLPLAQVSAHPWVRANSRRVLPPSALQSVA
Chain of RAC-alpha serine/threonine-protein kinase (P31749 whole entry, the tested form may be a part): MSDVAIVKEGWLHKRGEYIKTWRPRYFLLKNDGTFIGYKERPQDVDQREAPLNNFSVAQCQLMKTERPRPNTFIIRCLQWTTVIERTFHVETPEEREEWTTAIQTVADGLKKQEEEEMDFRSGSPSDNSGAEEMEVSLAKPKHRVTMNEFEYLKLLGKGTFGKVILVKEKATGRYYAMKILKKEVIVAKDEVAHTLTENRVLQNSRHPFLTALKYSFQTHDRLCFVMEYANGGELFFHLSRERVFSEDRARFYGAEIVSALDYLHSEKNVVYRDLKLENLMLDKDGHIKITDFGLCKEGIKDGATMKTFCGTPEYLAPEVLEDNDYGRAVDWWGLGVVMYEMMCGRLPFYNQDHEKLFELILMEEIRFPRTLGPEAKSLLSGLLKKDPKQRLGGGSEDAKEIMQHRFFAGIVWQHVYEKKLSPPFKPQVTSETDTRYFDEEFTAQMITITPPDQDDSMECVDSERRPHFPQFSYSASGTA

Q: For `O=C1CCCc2c1c1c(n2CCCc2ccccc2)-c2ccccc2C1=O`, which inhibition [1] is on record?
A: 27%

Q: For `Cc1cc(O)c2c(c1)C(=O)c1cc(O)cc(O)c1C2=O` [EMODIN], which IC50 [2] is on record?
A: 0.89 µM

Q: Which inhibition [1] does the source give for `O=C1CCCc2c1c1c(n2Cc2ccccn2)-c2ccccc2C1=O` here?
A: 30%

Q: Which results are given for `O=c1oc2c(O)c(O)cc3c(=O)oc4c(O)c(O)cc1c4c23` [ELLAGIC ACID]?
A: IC50 [3]: 3.34 µM; IC50 [4]: 0.25 µM; IC50 [5]: 0.79 µM; IC50 [6]: 1.54 µM; IC50 [7]: 0.58 µM; IC50 (Insulin receptor): 0.34 µM; IC50 (Angiopoietin-1 receptor): 0.26 µM; IC50 [8]: 1.76 µM; IC50 (Focal adhesion kinase 1): 3.11 µM; IC50 [9]: 3.34 µM; IC50 [10]: 2.37 µM; IC50 [11]: 0.51 µM; IC50 [12]: 3.39 µM; IC50 (Ephrin type-B receptor 4): 1.83 µM; IC50 (Aurora kinase B): 2.5 µM; IC50 [13]: 1.09 µM; IC50 [14]: 0.8 µM; IC50 (Aurora kinase A): 2.48 µM; IC50 [15]: 3.54 µM; IC50 [16]: 2.97 µM

Q: For `CC(c1ccccc1)n1c2c(c3c1-c1ccccc1C3=O)C(=O)CCC2` (configuration not stated), which inhibition [1] is on record?
A: 66%

Q: What about the IC50 [17] of the same compound?
A: 4.66 µM

Q: For `O=C1CCCc2c1c1c(n2CCc2ccccc2)-c2ccccc2C1=O`, which inhibition [1] is on record?
A: 67%

Q: For `OC[C@H]1O[C@@H](n2cnc3cc(Cl)c(Cl)cc32)[C@H](O)[C@@H]1O` [DICHLORORIBOBENZIMIDAZOLE], which IC50 [18] is on record?
A: 15 µM

Q: With `O=C1CCCc2c1c1c(n2Cc2ccccc2)-c2ccccc2C1=O` as the compound, how does the inhibition [1] read?
A: 48%

Q: With `O=C1c2ccccc2-c2c1c1c(O)cc(-c3ccccc3)cc1n2Cc1ccccc1` as the compound, how does the inhibition [1] read?
A: 31%

Q: For `CC(C)n1c2c(c3c1-c1ccccc1C3=O)C(=O)CCC2`, which IC50 [3] is on record?
A: > 35 µM

Q: What about the IC50 [4] of the same compound?
A: > 35 µM

Q: What about the IC50 [5] of the same compound?
A: > 35 µM

Q: And the IC50 [6]?
A: > 35 µM

Q: And the IC50 [7]?
A: > 35 µM

Q: And the IC50 (Insulin receptor)?
A: > 35 µM

Q: And the IC50 (Angiopoietin-1 receptor)?
A: > 35 µM

Q: And the IC50 [8]?
A: > 35 µM

Q: And the IC50 (Focal adhesion kinase 1)?
A: > 35 µM

Q: What about the IC50 [9] of the same compound?
A: > 35 µM

Q: And the IC50 [10]?
A: > 35 µM

Q: What about the IC50 [11] of the same compound?
A: > 35 µM

Q: And the IC50 [12]?
A: > 35 µM

Q: And the IC50 (Ephrin type-B receptor 4)?
A: > 35 µM

Q: What about the IC50 (Aurora kinase B) of the same compound?
A: > 35 µM

Q: What about the inhibition of growth at 20 µM [19] of the same compound?
A: 25%

Q: What about the IC50 [13] of the same compound?
A: > 35 µM

Q: And the IC50 [14]?
A: > 35 µM

Q: What about the IC50 (Aurora kinase A) of the same compound?
A: > 35 µM

Q: And the IC50 [15]?
A: > 35 µM

Q: And the IC50 [16]?
A: > 35 µM

Q: For `COc1ccc(CCn2c3c(c4c2-c2ccccc2C4=O)C(=O)CCC3)cc1OC`, which inhibition [1] is on record?
A: 50%

Q: With `O=C1c2ccccc2-c2c1c1c(O)cccc1n2Cc1ccccc1` as the compound, how does the inhibition [1] read?
A: 25%

Q: Which inhibition [1] does the source give for `O=C1CCCc2c1c1c(n2-c2ccccc2)-c2ccccc2C1=O` here?
A: 60%

Q: For `O=C1CCCc2[nH]c3c(c21)C(=O)c1ccccc1-3`, which inhibition [1] is on record?
A: 19%

Q: With `COC(=O)C1C(=O)c2c([nH]c3c2C(=O)c2ccccc2-3)CC1C` (configuration not stated) as the compound, how does the inhibition [1] read?
A: 28%

Q: With `COc1ccc(CCn2c3c(c4c(O)cccc42)C(=O)c2ccccc2-3)cc1OC` as the compound, how does the inhibition [1] read?
A: 34%

Q: For `Brc1c(Br)c(Br)c2[nH]nnc2c1Br` [TETRABROMOBENZOTRIAZOLE], which IC50 [20] is on record?
A: 1.6 µM

Q: For `COc1ccc(Cn2c3c(c4c2-c2ccccc2C4=O)C(=O)CCC3)cc1`, which inhibition [1] is on record?
A: 41%

Q: With `COC(=O)C1C(=O)c2c3c(n(Cc4ccccc4)c2CC1C)-c1ccccc1C3=O` (configuration not stated) as the compound, how does the inhibition [1] read?
A: 15%

Q: For `O=C1CC(c2ccccc2)Cc2c1c1c(n2Cc2ccccc2)-c2ccccc2C1=O` (racemic), which inhibition [1] is on record?
A: 3%

Q: For `CC1CC(=O)c2c3c(n(Cc4ccccc4)c2C1)-c1ccccc1C3=O` (racemic), which inhibition [1] is on record?
A: 11%

Q: For `CC1(C)CC(=O)c2c3c(n(Cc4ccccc4)c2C1)-c1ccccc1C3=O`, which inhibition [1] is on record?
A: 10%
